Tests used:
[1] = molecular target: T1, 5-hydroxytryptamine receptor 1A (Homo sapiens, UniProt P08908); test: Displacement of [3H]-8-OH-DPAT from recombinant human 5-HT1A receptor expressed in CHOK1 cell membranes after 1 hr by liquid scintillation counting method; parameters: species or system CHO-K1
T1 sequence (P08908 whole entry): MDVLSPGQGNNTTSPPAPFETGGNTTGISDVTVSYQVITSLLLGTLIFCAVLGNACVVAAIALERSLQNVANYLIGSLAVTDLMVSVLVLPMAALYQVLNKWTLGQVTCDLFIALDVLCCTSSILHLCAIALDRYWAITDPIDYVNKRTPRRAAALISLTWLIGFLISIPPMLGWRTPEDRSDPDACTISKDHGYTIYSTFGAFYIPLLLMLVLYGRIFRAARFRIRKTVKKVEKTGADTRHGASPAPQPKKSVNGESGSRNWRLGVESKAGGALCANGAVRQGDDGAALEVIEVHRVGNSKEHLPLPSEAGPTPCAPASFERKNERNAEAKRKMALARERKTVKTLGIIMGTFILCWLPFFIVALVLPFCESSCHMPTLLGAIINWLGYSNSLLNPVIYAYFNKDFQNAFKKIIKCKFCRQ

[2] = molecular target: T2, 5-hydroxytryptamine receptor 7 (Homo sapiens, UniProt P34969); test: Displacement of [3H]-5-HT from recombinant human 5-HT7A receptor expressed in CHOK1 cell membranes after 40 mins by liquid scintillation counting method; parameters: species or system CHO-K1
T2 sequence (P34969 whole entry): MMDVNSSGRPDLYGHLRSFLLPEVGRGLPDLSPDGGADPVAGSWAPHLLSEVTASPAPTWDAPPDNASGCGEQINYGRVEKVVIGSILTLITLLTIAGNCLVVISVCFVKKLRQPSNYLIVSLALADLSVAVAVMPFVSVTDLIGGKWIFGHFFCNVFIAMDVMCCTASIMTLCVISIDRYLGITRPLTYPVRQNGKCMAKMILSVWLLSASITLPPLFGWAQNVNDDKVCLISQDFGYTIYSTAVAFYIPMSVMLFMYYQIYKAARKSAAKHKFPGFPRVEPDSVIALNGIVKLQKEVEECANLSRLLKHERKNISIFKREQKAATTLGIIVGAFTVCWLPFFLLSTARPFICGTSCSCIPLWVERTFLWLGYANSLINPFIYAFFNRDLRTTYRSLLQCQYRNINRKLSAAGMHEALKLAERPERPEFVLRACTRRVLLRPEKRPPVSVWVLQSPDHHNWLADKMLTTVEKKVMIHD
Outline: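 Membranes (15 µg protein/sample) in 50 mM Tris-HCl pH 7.4 with 4 mM MgCl2, incubated 40 min at 27 °C with [3H]-5-HT (5 nM final). Nonspecific binding with 10 µM serotonin. Stopped by vacuum filtration on PEI-soaked GF/C filters, ice-cold Tris washes.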

[3] = molecular target: T3, 5-hydroxytryptamine receptor 1A (Homo sapiens) (UniProt P08908); test: Antagonist activity at recombinant human 5-HT1A receptor expressed in HEK293 cells assessed as inhibition of 8-OH-DPAT-induced decrease in cAMP level at 10^-6M after 30 mins in presence of forskolin by TR-FRET assay relative to control; type: functional, cell-based
T3 sequence (whole entry): T1 sequence (P08908 whole entry)
Outline: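 Stable HEK293 cells grown in DMEM with 10% dialysed FBS and G418, resuspended in HBSS/HEPES buffer with 0.5 mM IBMX and 0.1% BSA. Stimulated with 1 µM forskolin plus 1 µM (R)-(+)-8-OH-DPAT alongside test ligand, 30 min at room temperature. cAMP by LANCE Ultra TR-FRET after lysis, 1 h.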

[4] = molecular target: T2, 5-hydroxytryptamine receptor 7; test: Antagonist activity at recombinant human 5-HT7 receptor expressed in HEK293 cells assessed as inhibition of 5-CT-induced increase in cAMP level at 10^-6M after 30 mins by TR-FRET assay relative to control; type: functional, cell-based
Outline: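 Stably transfected HEK293 cells in stimulation buffer (HBSS, 5 mM HEPES, 0.5 mM IBMX, 0.1% BSA) exposed to 10 nM 5-CT with test ligand for 30 min at room temperature. Lysis with Eu-cAMP/ULight-anti-cAMP, 1 h, then TR-FRET readout of cAMP.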

Compound	Ki [1]	Ki [2]	inhibition [3]	inhibition [4]
c1ccc(-c2cc(OCCCCCN3CCN(c4ccccc4)CC3)ncn2)cc1	0.0335 µM	0.143 µM	–	–
c1ccc(CN2CCN(CCCCCOc3cc(-c4ccccc4)ncn3)CC2)cc1	1.03 µM	0.99 µM	–	–
Cc1nc(OCCCCCN2CCN(c3ccc(Cl)cc3)CC2)c2ccccc2n1	0.0521 µM	0.181 µM	–	–
CCOc1ccccc1N1CCN(CCCCCn2cnc(-c3ccccc3)cc2=O)CC1	0.0259 µM	0.0451 µM	–	–
Clc1ccc(N2CCN(CCCCCOc3cc(-c4ccccc4)ncn3)CC2)cc1	0.0903 µM	1.38 µM	–	–
Cc1nc2ccccc2c(=O)n1CCCCCN1CCN(c2ccc(Cl)cc2)CC1	0.1 µM	0.327 µM	–	–
O=c1cc(-c2ccccc2)ncn1CCCCCN1CCN(c2ccc(Cl)cc2)CC1	0.167 µM	1.31 µM	–	–
O=c1cc(-c2ccccc2)ncn1CCCCCN1CCN(c2ccccc2)CC1	0.111 µM	0.613 µM	–	–
CC1CCN(CC[C@H]2CCCN2S(=O)(=O)c2cccc(O)c2)CC1	–	–	–	97%
O=c1cc(-c2ccccc2)ncn1CCCCCN1CCN(Cc2ccccc2)CC1	0.772 µM	1.33 µM	–	–

The remaining molecules from weak to strong by Ki [1], led by results:

Ki [1]	Ki [2]	inhibition [3]	inhibition [4]	Compound
0.0247 µM	0.276 µM	–	–	Cc1nc(OCCCCCN2CCN(c3ccccc3)CC2)c2ccccc2n1
0.0186 µM	0.0537 µM	–	–	Cc1nc2ccccc2c(=O)n1CCCCCN1CCN(c2ccccc2)CC1
0.0178 µM	0.0947 µM	–	–	O=c1cc(-c2ccccc2)ncn1CCCCCN1CCN(c2cccc(Cl)c2)CC1
0.0174 µM	0.0448 µM	–	–	Clc1cccc(N2CCN(CCCCCOc3cc(-c4ccccc4)ncn3)CC2)c1
0.00821 µM	0.0351 µM	–	–	Cc1nc2ccccc2c(=O)n1CCCCCN1CCN(c2cccc(Cl)c2)CC1
0.00696 µM	0.0235 µM	6%	5.5%	CCOc1ccccc1N1CCN(CCCCCOc2cc(-c3ccccc3)ncn2)CC1
0.00299 µM	0.00842 µM	18%	19.5%	CCOc1ccccc1N1CCN(CCCCCn2c(C)nc3ccccc3c2=O)CC1

Source: ChEMBL document CHEMBL3875221, “New N- and O-arylpiperazinylalkyl pyrimidines and 2-methylquinazolines derivatives as 5-HT7 and 5-HT1A receptor ligands: Synthesis, structure-activity relationships, and molecular modeling studies” (Bioorg Med Chem, 2017)
